From PubChem
CHO parental Ca: counter-screen: ATP calcium response change in parental CHO cells; parental CHO-K1, ATP-induced calcium, Fluo-8 fluorescence; inhibition, % at 5.6 µM; hit rate 0.63% among 330,000; AID 463079;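 active = inhibition above that plate's mean sample inhibition plus 3 SD, cut at about 26% in these data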;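 note: 0% = ATP-challenged DMSO wells and 100% = DMSO wells without ATP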
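Material: Parental CHO cells | Reagent: ATP | Compound dosing: Single nominal dose of 5.6 µM per compound | Detection: Intracellular calcium via Fluo-8 no-wash fluorescent dye | Read-out: % inhibition of ATP-induced calcium mobilization | Benchmarks: Low control ATP plus DMSO, high control DMSO only | Replicates: Singlicate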
OX1R antag-1: blocks the human orexin 1 receptor | OX1R-expressing cells, FRET antagonist read-out | inhibition, % at 6.6 µM | hit rate 1.8% among 330,000 | AID 485270; in the data active = inhibition mostly above about 38%, no sharp cut-off; inactive = mostly below about 40%;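 note: 0% = agonist challenge alone and 100% = reference antagonist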
Target sequence (O43613 whole entry, looked up): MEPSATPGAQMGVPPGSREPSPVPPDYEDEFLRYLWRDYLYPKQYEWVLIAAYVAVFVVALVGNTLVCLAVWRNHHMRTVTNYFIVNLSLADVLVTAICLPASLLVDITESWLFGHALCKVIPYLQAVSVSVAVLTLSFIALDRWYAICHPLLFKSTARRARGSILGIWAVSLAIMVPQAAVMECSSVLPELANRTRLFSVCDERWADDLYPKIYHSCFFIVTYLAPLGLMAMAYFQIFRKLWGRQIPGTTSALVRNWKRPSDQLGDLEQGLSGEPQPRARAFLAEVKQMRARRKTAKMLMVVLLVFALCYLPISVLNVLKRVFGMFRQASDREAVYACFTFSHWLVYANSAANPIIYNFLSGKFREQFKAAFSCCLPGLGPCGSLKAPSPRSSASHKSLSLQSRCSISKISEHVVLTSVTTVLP
TAAR1 antag: human TAAR1 antagonism | AID 624466 | hit rate 1.5% among 360,000 | CHO RD-HGA16 TAAR1, Fluo-8 calcium fluorescence, antagonist | Q96RJ0 | inhibition, % at 3 µM;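 active = inhibition above a per-plate cutoff, the mean inhibition of test compounds on that plate plus 3 SD, cut at about 49% in these data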;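 note: 0% = DMSO plus EC80 beta-PEA response and 100% = DMSO alone without agonist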
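Material: RD-HGA16 CHO cells with stable hTAAR1 and Gα16; Dosing: single nominal final test compound concentration of 3 µM; Schedule: seeding 17-24 h prior, 75-min 37 °C, 30-min RT dye loading; Detection: kinetic Fluo-8 calcium fluorescence measurement; Measure: % inhibition from peak post-agonist over basal fluorescence ratio; Benchmarks: vehicle and agonist controls.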
GalR3 antag: blocks the human galanin receptor 3; O60755; HEK293 GalR3-CNG cAMP membrane potential fluorescence; galR3 body fused to GalR1 C-terminus; inhibition, % at 3 µM; hit rate 0.44% among 360,000;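 active = inhibition above the screen-wide average plus 3 SD, cut at about 13% in these data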;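 note: forskolin and galanin both at EC90 stimulate the cells; cAMP rise reported by CNG channel membrane potential dye signal; 0% = forskolin plus galanin with DMSO and 100% = forskolin alone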
OX1R antag-2: human HCRTR1 antagonism; CHO/OX1R cells, Fluo-8 calcium fluorescence, orexin A; inhibition, % at 5 µM; hit rate 0.43% among 330,000;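 active = inhibition above its plate's threshold, mean inhibition of all tested compounds on the plate plus 3 SD, cut at about 37% in these data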;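 note: 0% = orexin A challenge wells and 100% = SB-334867-A antagonist wells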
TAAR1 agonist: agonists of human TAAR1. Q96RJ0. hit rate 0.99% among 360,000. activation, % at 3 µM. AID 624467. CHO RD-HGA16 TAAR1, Fluo-8 calcium fluorescence; vehicle wells 0%, saturating PEA agonist 100%;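 active = activation above the mean activation of all test compounds in the run plus 3 SD, cut at about 38% in these data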
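Assay system: CHO-derived RD-HGA16 cells with stable Gα16 and human TAAR1; timing: 17-24 h seeding, 75 min 37 °C dye, 30 min RT; read-out: % activation from peak over basal fluorescence ratio, DMSO-to-PEA scaled; measured by: kinetic Fluo-8 calcium fluorescence; benchmarks: low control DMSO, high control PEA (EC100); doses: 3 µM single concentration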
GalR3 conf: confirmation of human galanin receptor 3 antagonists. shares compounds with GalR3 antag. HEK293 GalR3 CNG cAMP biosensor, membrane potential fluorescence; galR3 fused to GalR1 carboxy tail; challenged with forskolin and galanin at EC90. inhibition, % at 3 µM. hit rate 59% among 1,600;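 active = inhibition above the primary screen's cutoff, the mean inhibition of all screened compounds plus 3 SD, cut at about 13% in these data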;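 note: 0% = forskolin plus galanin and 100% = forskolin alone with DMSO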
CNG parental: parental cell agonism counter-screen for GalR3 antagonists | shares compounds with GalR3 antag | hit rate 10% among 1,600 | activation, % at 3 µM | AID 652268 | HEK293-CNG parental cells, cAMP membrane potential fluorescence; normalised: DMSO wells 0%, forskolin wells 100%; in the data active = activation above about 1.3%
Numbers without * were called inactive; · = not tested or not shown. The list is not random: actives were taken first. Their share in the collection is about 4.2%.

SMILES	CHO parental Ca	OX1R antag-1	TAAR1 antag	GalR3 antag	OX1R antag-2	TAAR1 agonist	GalR3 conf	CNG parental
O=C(O)CSc1nc2ccccc2s1	9	0	-28	-4	-11	0	·	·
COC(OC)c1ccnc(-c2ccc(OC(=O)c3cccs3)cc2)n1	0	17	-7	17*	-29	6	5	0
CCCOc1ccc(C(=O)Nc2ccc(N3CCN(C(C)=O)CC3)cc2)cc1	-7	10	11	-3	-8	3	·	·
COc1ccc(/C=N/NC(=O)CN(CCc2ccccc2)S(=O)(=O)c2ccc(NC(C)=O)cc2)cc1OC	-21	16	13	17*	-13	2	29*	0
O=C(NCc1cccc(C(F)(F)F)c1)c1csc([C@@H]2O[C@H](CO)[C@H](O)[C@H](O)[C@H]2O)n1	·	·	-23	-6	·	2	·	·
COc1ccc(C(NC(C)=O)c2nccc3cc(OC)c(OC)cc23)cc1OC (stereo not drawn)	·	·	-17	23*	·	2	3	0
COc1ccc(CC(=O)NNC(=S)Nc2ccc(Br)cc2)cc1	-1	17	5	-2	-5	7	·	·
CCOC(=O)c1sc(N)c(C#N)c1CSc1nc2ccc(C)cc2[nH]1	-42	18	3	-3	-34	10	·	·
COc1ccc(C2=NN(C(=O)c3cccs3)C(O)(C(F)(F)F)C2)cc1 (stereo not drawn)	-45	1	28	88*	-42	7	94*	1
Cc1sc2ncnc(NCC3COc4ccccc4O3)c2c1C (stereo not drawn)	62*	45	12	100*	29	1	105*	0
COCC(C)n1c(-c2ccc3c(c2)NC(=O)CO3)csc1=Nc1ccc(OC(F)F)cc1 (stereo not drawn)	8	9	2	31*	-16	1	92*	-1
O=C(Nc1cccc(F)c1)C1CCCN(S(=O)(=O)c2ccc(-n3cnnn3)cc2)C1 (stereo not drawn)	-9	13	24	14*	-24	9	0	-1
COc1ccccc1N1C(=O)S/C(=C\c2ccc(C)s2)C1=O	17	30	-1	-5	5	8	·	·
COCCNc1nc(Oc2ccc(CC(=O)OC)cc2)c2sc(-c3ccccc3)cc2n1	·	·	-2	-5	·	1	·	·
COc1cccc(/C=C2\SC(=S)N(CCCC(=O)Nc3ccc(C(=O)O)cc3)C2=O)c1	-15	0	-19	-2	-16	4	·	·
CC1CCN(C(=O)/C(=C\c2cccs2)NC(=O)c2ccccc2)CC1	-13	25	-3	19*	-18	6	8	0
Cc1cc(C)c(C#N)c(N2CCN(Cc3ccccc3)CC2)n1	-29	9	1	-3	-14	0	·	·
COc1ccc(N(CC(=O)Nc2ccccc2C)S(=O)(=O)c2c(C)[nH]c(=O)[nH]c2=O)cc1	-10	6	0	14*	-16	-1	-6	0
COc1ccc(COC(=O)C2=C(C)NC(=O)NC2c2cc(Br)c(O)c(OC)c2)cc1 (stereo not drawn)	-10	11	-2	29*	-29	5	35*	0
COC(=O)C1=CN(C(C)C)C=C(C(=O)OC)C1c1cc(Br)c(OC)c(OC)c1	-9	15	21	0	-36	0	·	·
COc1ccc(-[n+]2c(C)cc(/C=C3\Sc4ccccc4N3C)cc2C)cc1	46*	56*	62*	82*	31	32	103*	-1
Clc1ccc(COc2cccc(CNCc3ccncc3)c2)cc1	16	12	-19	32*	-4	6	93*	1
CC(=O)Nc1cccc(-c2nc3ccccc3[nH]2)c1	13	14	10	-7	-15	4	·	·
Cc1ccc(CN2CCNC(=O)C2CC(=O)NCCCn2nnc3ccccc32)cc1 (stereo not drawn)	·	·	-6	-6	·	0	·	·
CC(=O)c1ccc(N2CCN(C(=S)Nc3ccc(Oc4ccccc4)cc3)CC2)cc1	45*	52	44	82*	52*	5	97*	-1
SMILES	CHO parental Ca	OX1R antag-1	TAAR1 antag	GalR3 antag	OX1R antag-2	TAAR1 agonist	GalR3 conf	CNG parental
N#Cc1c(N)nc(SCc2ccncc2)c(C#N)c1-c1cccs1	7	10	11	75*	8	30	91*	1
CCN1C[C@@H]2[C@@H]3C(=O)N(C)C(=O)[C@@H]3[C@](C)(C1=O)N2C(=O)c1ccc(F)cc1	·	·	-14	1	·	3	·	·
CNS(=O)(=O)c1cccc(C(=O)OCC(=O)N2CCN(C(=O)c3ccco3)CC2)c1	-10	2	4	-6	-8	-1	·	·
COc1ccc(OC)c(-c2nnc3n2N=C(c2ccc(OC)c(OC)c2)CS3)c1	-18	16	7	50*	3	1	34*	1.5*
COc1ccc(C(=O)NC2CCCN(Cc3ccccc3F)C2)c(OC)c1OC (stereo not drawn)	-24	10	-9	16*	-32	4	9	0
CNC[C@H]1Oc2ccc(NC(=O)Nc3ccc4c(c3)OCO4)cc2C(=O)N([C@H](C)CO)C[C@@H]1C	-3	12	-3	15*	-11	2	8	0
C/C(=N\NS(=O)(=O)c1ccc(Cl)cc1)c1ccc(O)cc1	-14	14	7	-3	7	2	·	·
COc1ccc(C(=O)c2coc(-c3ccccc3C(=O)O)c2C(=O)O)cc1	2	3	-18	14*	-1	1	-3	0
COc1ccc(NC(=O)C(c2ccc(C)cc2)N(C)C(=O)c2ccc(=O)[nH]c2)cc1 (stereo not drawn)	2	13	-13	13*	5	0	8	0
CCN1/C(=C/c2ccc3cc(C)ccc3[n+]2CC)Sc2ccccc21	89*	103*	56*	38*	86*	26	45*	12*
COc1cc2c(cc1OC)-c1cc(Nc3ccccc3C)nc(=O)n1CC2	-11	15	-5	46*	-29	-3	53*	1
Cc1ccc(/C=N\NC(=O)COc2ccc(C)cc2[N+](=O)[O-])cc1	-13	15	-14	13*	0	2	1	0
